The results in this text go back to publication PMC7220363 (Drug Design, Development and Therapy, 2020).

The target of one assay is mTOR enzyme (Homo sapiens, UniProt P42345). As to the kind of experiment: mTOR enzyme assay. It counts as biochemical. Particulars: for Selectivity: PI3Kα IC50 relative to mTOR IC50 (table column); for inhibitory activity against mTOR (in words): derivatives with a para-substituent group on R3.
A further assay concerns the target PI3Kα (p110α/p85α) (Homo sapiens, UniProt P42336). As to the kind of experiment: PI3Kα enzyme assay. It counts as biochemical. Put shortly:
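Purchased recombinant PI3K enzyme (α, β, δ as p110/p85α; γ as p120γ) was mixed with the PIP2:3PS lipid substrate, and the reaction was started with ATP from a 250 µM solution. Luminescence was read by ADP-Glo. Inhibition was normalised to DMSO and no-enzyme controls, with IC50 averaged over two runs.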

pIC50: −log10 of the molar value.

Chain of PI3Kα (p110α/p85α) (P42336 whole entry): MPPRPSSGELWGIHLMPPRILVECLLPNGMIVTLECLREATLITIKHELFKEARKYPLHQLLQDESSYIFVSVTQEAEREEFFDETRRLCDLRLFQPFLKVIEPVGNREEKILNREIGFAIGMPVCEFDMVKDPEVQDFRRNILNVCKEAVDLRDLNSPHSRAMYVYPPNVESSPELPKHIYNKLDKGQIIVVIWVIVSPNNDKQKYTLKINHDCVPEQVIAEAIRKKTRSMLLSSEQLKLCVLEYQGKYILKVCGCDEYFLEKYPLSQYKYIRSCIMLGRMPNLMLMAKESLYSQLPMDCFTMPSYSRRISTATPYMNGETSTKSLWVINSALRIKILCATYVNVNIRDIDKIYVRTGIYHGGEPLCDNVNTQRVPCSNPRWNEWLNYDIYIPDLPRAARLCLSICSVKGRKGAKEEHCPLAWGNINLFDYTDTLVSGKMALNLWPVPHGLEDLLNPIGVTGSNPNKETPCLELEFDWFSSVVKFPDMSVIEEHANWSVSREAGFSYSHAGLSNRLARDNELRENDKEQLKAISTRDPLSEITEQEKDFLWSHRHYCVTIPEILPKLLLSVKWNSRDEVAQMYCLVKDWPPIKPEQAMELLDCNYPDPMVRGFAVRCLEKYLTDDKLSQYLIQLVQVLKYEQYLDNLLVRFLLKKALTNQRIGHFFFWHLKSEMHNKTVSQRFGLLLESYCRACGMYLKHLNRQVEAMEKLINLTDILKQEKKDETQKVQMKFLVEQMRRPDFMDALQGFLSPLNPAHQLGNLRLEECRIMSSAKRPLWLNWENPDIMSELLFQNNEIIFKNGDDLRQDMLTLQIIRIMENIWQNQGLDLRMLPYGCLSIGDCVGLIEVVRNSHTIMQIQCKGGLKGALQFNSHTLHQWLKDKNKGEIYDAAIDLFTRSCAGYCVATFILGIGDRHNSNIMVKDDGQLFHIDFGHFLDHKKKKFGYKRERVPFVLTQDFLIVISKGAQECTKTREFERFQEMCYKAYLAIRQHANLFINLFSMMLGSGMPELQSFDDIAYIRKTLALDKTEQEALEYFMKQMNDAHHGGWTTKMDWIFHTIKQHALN
Chain of PI3Kα (p110α/p85α) (P27986 whole entry partner): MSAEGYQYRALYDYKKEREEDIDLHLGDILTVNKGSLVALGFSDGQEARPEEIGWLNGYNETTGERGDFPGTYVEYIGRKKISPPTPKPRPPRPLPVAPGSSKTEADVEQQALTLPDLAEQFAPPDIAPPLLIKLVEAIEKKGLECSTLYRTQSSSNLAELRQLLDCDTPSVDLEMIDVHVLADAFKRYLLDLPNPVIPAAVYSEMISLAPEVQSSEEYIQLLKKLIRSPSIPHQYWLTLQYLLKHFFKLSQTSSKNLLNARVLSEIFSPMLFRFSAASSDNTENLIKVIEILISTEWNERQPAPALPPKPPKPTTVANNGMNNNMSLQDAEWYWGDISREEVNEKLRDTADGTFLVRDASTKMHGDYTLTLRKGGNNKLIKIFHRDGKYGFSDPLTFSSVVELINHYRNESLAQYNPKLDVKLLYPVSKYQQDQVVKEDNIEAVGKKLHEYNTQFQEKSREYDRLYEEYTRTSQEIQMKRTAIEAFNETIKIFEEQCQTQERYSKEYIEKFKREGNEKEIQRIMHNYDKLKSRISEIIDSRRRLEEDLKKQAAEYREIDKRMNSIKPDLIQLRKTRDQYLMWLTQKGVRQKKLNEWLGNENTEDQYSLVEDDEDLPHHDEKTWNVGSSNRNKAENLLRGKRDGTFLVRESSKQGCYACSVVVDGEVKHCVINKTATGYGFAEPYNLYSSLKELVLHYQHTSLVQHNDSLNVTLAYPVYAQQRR

Usually pIC50 stands for the IC50 on a negative log10 scale, so that one unit is a factor of ten. Consider `COC(=O)CCSc1nc2n(n1)C(c1cccc(O)c1)C(C(=O)Nc1cncc(C)c1)=C(C)N2` (stereo not shown) [3a, Methyl 3-((7-(3-Hydroxyphenyl)-5-Methyl-6-((5-Methylpyridin-3-yl) Carbamoyl)-4,7-Dihydro-[1,2,4] Triazolo[1,5-a]Pyrimidin-2-yl)Thio)Propanoate], for which the figures for the pIC50 at mTOR enzyme and against PI3Kα (p110α/p85α) were 6.59 and 5.45, respectively. This compound also returned a Selectivity on mTOR enzyme of 14.
Taken in the same sequence, the figures for `COc1cccc(C2C(C(=O)Nc3cccc(C(C)=O)c3)=C(C)Nc3nc(SCCC4OCCO4)nn32)c1` (stereo not shown) [2i, 2-((2-(1,3-Dioxolan-2-yl)Ethyl)Thio)-N-(3-Acetylphenyl)-7-(3-Methoxyphenyl)-5-Methyl-4,7-Dihydro-[1,2,4]Triazolo[1,5-a]Pyrimidine-6-Carboxamide] were 7.04, 5.57 and 29.
In general, inhibition refers to how much of the control response was suppressed. `COCCCSc1nc2n(n1)C(c1cccc(OC)c1)C(C(=O)Nc1cccnc1)=C(C)N2` (stereo not shown) [1a, 7-(3-Methoxyphenyl)-2-((3-Methoxypropyl)Thio)-5-Methyl-N-(Pyridin-3-yl)-4,7-Dihydro-[1,2,4]Triazolo[1,5-a]Pyrimidine-6-Carboxamide]: on mTOR enzyme, the pIC50 is 6.78 and the Selectivity is listed as 9. In addition, the inhibition at 10 µM on mTOR enzyme (read-out: mTOR enzyme inhibition rate) stood at 91.8%. At PI3Kα (p110α/p85α), this compound had a pIC50 of 5.80.
As to `COc1ccc(NC(=O)C2=C(C)Nc3nc(SCCC4OCCO4)nn3C2c2cccc(OC)c2)cc1` (stereo not shown) [2h, 2-((2-(1,3-Dioxolan-2-yl)Ethyl)Thio)-7-(3-Methoxyphenyl)-N-(4-Methoxyphenyl)-5-Methyl-4,7-Dihydro-[1,2,4]Triazolo[1,5-a]Pyrimidine-6-Carboxamide], at mTOR enzyme, the negative-log IC50 (pIC50) is 6.44 and the Selectivity stood at 9. On PI3Kα (p110α/p85α), this compound showed a pIC50 of 5.49.
The matching figures for `COC(=O)CCSc1nc2n(n1)C(c1cccc(F)c1)C(C(=O)Nc1cncc(C)c1)=C(C)N2` (stereo not shown) [3h, Methyl 3-((7-(3-Fluorophenyl)-5-Methyl-6-((5-Methylpyridin-3-yl)Carbamoyl)-4,7-Dihydro-[1,2,4] Triazolo[1,5-a]Pyrimidin-2-yl)Thio)Propanoate]: 6.49, 2 and 6.13.
The matching figures for `COC(=O)CCSc1nc2n(n1)C(c1cccc(OC)c1)C(C(=O)Nc1cccc(C(C)=O)c1)=C(C)N2` (stereo not shown) [2d, Methyl 3-((6-((3-Acetylphenyl)Carbamoyl)-7-(3-Methoxyphenyl)-5-Methyl-4,7-Dihydro-[1,2,4]Triazolo[1,5-a]Pyrimidin-2-yl)Thio)Propanoate]: 7.64, 10 and 6.64.
Taken in the same sequence, the figures for `COC(=O)CCSc1nc2n(n1)C(c1cc(C)cc(C)c1)C(C(=O)Nc1cncc(C)c1)=C(C)N2` (stereo not shown) [3f, Methyl 3-((7-(3,5-Dimethylphenyl)-5-Methyl-6-((5-Methylpyridin-3-yl) Carbamoyl)-4,7-Dihydro-[1,2,4]Triazolo[1,5-a]Pyrimidin-2-yl)Thio)Propanoate] were 6.28, 0.8 and 6.36.
On mTOR enzyme, `COc1cccc(C2C(C(=O)Nc3cccc(F)c3)=C(C)Nc3nc(SCCC4OCCO4)nn32)c1` (stereo not shown) [2g, 2-((2-(1,3-Dioxolan-2-yl)Ethyl)Thio)-N-(3-Fluorophenyl)-7-(3-Methoxyphenyl)-5-Methyl-4,7-Dihydro-[1,2,4]Triazolo[1,5-a]Pyrimidine-6-Carboxamide] gave a pIC50 of 6.50 and a Selectivity of 3. The compound also had a negative-log IC50 (pIC50) against PI3Kα (p110α/p85α) of 6.07.
As for `COc1cccc(C2C(C(=O)Nc3ccc(C(C)=O)cc3)=C(C)Nc3nc(SCCC4OCCO4)nn32)c1` (stereo not shown) [2j, 2-((2-(1,3-Dioxolan-2-yl)Ethyl)Thio)-N-(4-Acetylphenyl)-7-(3-Methoxyphenyl)-5-Methyl-4,7-Dihydro-[1,2,4]Triazolo[1,5-a]Pyrimidine-6-Carboxamide], on mTOR enzyme, the pIC50 is 6.74 and the Selectivity is listed as 5. On PI3Kα (p110α/p85α), this compound gave a pIC50 of 6.02.
With `COC(=O)CCSc1nc2n(n1)C(c1cccc(OC)c1)C(C(=O)Nc1cccc(F)c1)=C(C)N2` (stereo not shown) [2b, Methyl 3-((6-((3-Fluorophenyl)Carbamoyl)-7-(3-Methoxyphenyl)-5-Methyl-4,7-Dihydro-[1,2,4]Triazolo[1,5-a]Pyrimidin-2-yl)Thio)Propanoate], the pIC50 is 6.91 on mTOR enzyme and 6.36 at PI3Kα (p110α/p85α). At mTOR enzyme, this compound yielded a Selectivity of 4.
Taken in the same sequence, the figures for `COC(=O)CCSc1nc2n(n1)C(c1cccc(OC)c1)C(C(=O)Nc1ccc(C(C)=O)cc1)=C(C)N2` (stereo not shown) [2e, Methyl 3-((6-((4-Acetylphenyl)Carbamoyl)-7-(3-Methoxyphenyl)-5-Methyl-4,7-Dihydro-[1,2,4]Triazolo[1,5-a]Pyrimidin-2-yl)Thio)Propanoate] were 7.14, 6.60 and 4.
Taken in the same sequence, the figures for `COc1cccc(C2C(C(=O)Nc3cncc(C)c3)=C(C)Nc3nc(SCCC4OCCO4)nn32)c1` (stereo not shown) [2f, 2-((2-(1,3-Dioxolan-2-yl)Ethyl)Thio)-7-(3-Methoxyphenyl)-5-Methyl-N-(5-Methylpyridin-3-yl)-4,7-Dihydro-[1,2,4]Triazolo[1,5-a]Pyrimidine-6-Carboxamide] were 7.55, 6.71 and 7.
Take `COC(=O)CCSc1nc2n(n1)C(c1ccc(F)cc1)C(C(=O)Nc1cncc(C)c1)=C(C)N2` (stereo not shown) [3g, Methyl 3-((7-(4-Fluorophenyl)-5-Methyl-6-((5-Methylpyridin-3-yl)carbamoyl)-4,7-Dihydro-[1,2,4] Triazolo[1,5-a]Pyrimidin-2-yl)Thio)Propanoate]: at mTOR enzyme, the negative logarithm of the IC50 (pIC50) is 5.75, the Selectivity is reported as greater than 6 and the “inhibitory activity against mTOR (in words)” value is given as “low inhibitory activity against mTOR”. For the same compound, on PI3Kα (p110α/p85α), the negative-log IC50 (pIC50) was less than 5.00.
For `COC(=O)CCSc1nc2n(n1)C(c1ccccc1C)C(C(=O)Nc1cncc(C)c1)=C(C)N2` (stereo not shown) [3e, Methyl 3-((5-Methyl-6-((5-Methylpyridin-3-yl)Carbamoyl)-7-(o-Tolyl)-4,7-Dihydro-[1,2,4]Triazolo[1,5-a]pyrimidin-2-yl)Thio)Propanoate], the negative-log IC50 (pIC50) at mTOR enzyme was 6.32; at PI3Kα (p110α/p85α), 5.56. Moreover, the Selectivity at mTOR enzyme is 6.
The matching figures for `COC(=O)CCSc1nc2n(n1)C(c1ccccc1)C(C(=O)Nc1cncc(C)c1)=C(C)N2` (stereo not shown) [3c, Methyl 3-((5-Methyl-6-((5-Methylpyridin-3-yl)carbamoyl)-7-Phenyl-4,7- Dihydro-[1,2,4]Triazolo[1,5-a]Pyrimidin-2-yl)Thio)Propanoate]: 6.61, 6.15 and 3.
With `COC(=O)CCSc1nc2n(n1)C(c1ccc(C)cc1)C(C(=O)Nc1cncc(C)c1)=C(C)N2` (stereo not shown) [3d, Methyl 3-((5-Methyl-6-((5-Methylpyridin-3-yl)Carbamoyl)-7-(p-Tolyl)-4,7 -Dihydro-[1,2,4]Triazolo[1,5-a]Pyrimidin-2-yl)Thio)Propanoate], at mTOR enzyme, the negative logarithm of the IC50 (pIC50) is 6.03, the Selectivity is on record as 8 and the “inhibitory activity against mTOR (in words)” value is “low inhibitory activity against mTOR”. The compound further showed a pIC50 against PI3Kα (p110α/p85α) of 5.13.
The matching figures for `COC(=O)CCSc1nc2n(n1)C(c1ccc(O)cc1)C(C(=O)Nc1cncc(C)c1)=C(C)N2` (stereo not shown) [3b, Methyl 3-((7-(4-Hydroxyphenyl)-5-Methyl-6-((5-Methylpyridin-3-yl) Carbamoyl)-4,7-Dihydro-[1,2,4]Triazolo[1,5-a]Pyrimidin-2-yl)Thio)Propanoate]: 5.66, greater than 5, “low inhibitory activity against mTOR” and less than 5.00.
On mTOR enzyme, `COC(=O)CCSc1nc2n(n1)C(c1cccc(OC)c1)C(C(=O)Nc1ccc(OC)cc1)=C(C)N2` (stereo not shown) [2c, Methyl 3-((7-(3-Methoxyphenyl)-6-((4-Methoxyphenyl)Carbamoyl)-5-Methyl-4,7-Dihydro-[1,2,4]Triazolo[1,5-a]Pyrimidin-2-yl)Thio)Propanoate] showed a pIC50 of 6.86 and a Selectivity of 8. Further, the pIC50 against PI3Kα (p110α/p85α) was 5.98.
Taken in the same sequence, the figures for `COc1cccc(C2C(C(=O)Nc3cccnc3)=C(C)Nc3nc(SCCC4OCCO4)nn32)c1` (stereo not shown) [1b, 2-((2-(1,3-Dioxolan-2-yl)Ethyl)Thio)-7-(3-Methoxyphenyl)-5-Methyl-N-(Pyridin-3-yl)-4,7-Dihydro-[1,2,4]Triazolo[1,5-a]Pyrimidine-6-Carboxamide] were 7.30, 16 and 6.10.
